We go through 1 compound from ChEMBL document CHEMBL1155539, “Discovery of 4-[1-[([1-[4-(trifluoromethyl)benzyl]-1H-indol-7-yl]carbonyl)amino]cyclopropyl]benzoic acid (MF-766), a highly potent and selective EP4 antagonist for treating inflammatory pain” (Bioorg Med Chem Lett, 2010).

The structures appear in SMILES notation. pIC50, pKi: −log10 of the molar value.

One data set deals with Hepatocyte. The data set is described as follows: Oxidative metabolism in rat hepatocytes assessed as protein covalent binding after 2 hrs. The format is ADME, cell-based. The gist of the method: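 [3H]-labelled compound incubated with fresh rat or human hepatocytes for 2 h. Covalent protein binding was expressed as pmol-equiv/mg protein, and samples were checked for tritium loss by HPLC with radiometric detection.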

Data set [1] in a line: Volume of distribution in Beagle dog at 1 mg/kg, iv and 4 mg/kg, po. The settings on record: in vivo.
The next data set has as its system Canis familiaris. The data set is described as follows: AUC (0 to 24 hrs) in Beagle dog at 4 mg/kg, po. The settings on record: in vivo.
The target in data set [2] is T1, Prostaglandin E2 receptor EP4 subtype (Homo sapiens, UniProt P35408). The data set is described as follows: Antagonist activity at human prostanoid EP4 receptor expressed in HEK293 cells assessed as inhibition of PGE2-induced cAMP accumulation by scintillation proximity assay. The format is functional, cell-based. In outline:
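Read-out was inhibition of PGE2-induced cAMP accumulation at EP4. Values are means from at least two independent experiments.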
On the technique in general: Cyclic AMP is a second messenger, typically raised through Gs and lowered through Gi signalling.

Data set [3] concerns the target T2, Prostaglandin E2 receptor EP3 subtype (Homo sapiens, UniProt P43115).
T2 sequence (P43115 whole entry): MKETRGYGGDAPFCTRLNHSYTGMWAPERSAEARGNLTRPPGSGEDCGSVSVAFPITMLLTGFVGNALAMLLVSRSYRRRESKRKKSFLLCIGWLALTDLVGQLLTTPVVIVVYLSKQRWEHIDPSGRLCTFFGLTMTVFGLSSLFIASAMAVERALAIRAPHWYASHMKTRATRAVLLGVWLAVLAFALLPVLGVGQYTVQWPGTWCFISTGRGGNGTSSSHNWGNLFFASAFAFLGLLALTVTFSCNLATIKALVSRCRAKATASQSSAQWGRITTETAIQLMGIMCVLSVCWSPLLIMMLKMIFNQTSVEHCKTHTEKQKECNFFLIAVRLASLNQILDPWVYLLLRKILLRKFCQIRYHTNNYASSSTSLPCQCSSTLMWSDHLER
The data set is described as follows: Displacement of [3H]PGE2 from human prostanoid EP3 receptor expressed in HEK293-EBNA cells after 60 mins by scintillation counting. The data set is classed as cell-based. (Loss of bound radioactivity is the signal in a displacement assay; it reports binding, not function.)

For data set [4], the target named is T1, Prostaglandin E2 receptor EP4 subtype. The data set is described as follows: Antagonist activity at human prostanoid EP4 receptor expressed in HEK293 cells assessed as inhibition of PGE2-induced cAMP accumulation by scintillation proximity assay in presence of 10% human serum. The data set is classed as functional, cell-based.
Data set [5] deals with T3, Prostaglandin D2 receptor (Homo sapiens, UniProt Q13258).
T3 sequence (Q13258 whole entry): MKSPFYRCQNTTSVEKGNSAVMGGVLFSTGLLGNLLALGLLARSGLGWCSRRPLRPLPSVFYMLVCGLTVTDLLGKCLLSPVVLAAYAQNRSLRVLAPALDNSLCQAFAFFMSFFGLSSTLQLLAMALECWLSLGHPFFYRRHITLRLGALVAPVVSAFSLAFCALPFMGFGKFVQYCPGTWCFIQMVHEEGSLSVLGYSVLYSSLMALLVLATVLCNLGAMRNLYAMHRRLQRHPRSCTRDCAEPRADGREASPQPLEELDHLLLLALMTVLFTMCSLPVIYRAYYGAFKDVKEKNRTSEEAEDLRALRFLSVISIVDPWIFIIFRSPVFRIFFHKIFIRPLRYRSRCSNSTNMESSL
The data set is described as follows: Displacement of [3H]PGD2 from human Prostanoid DP1 receptor expressed in HEK293-EBNA cells after 60 mins by scintillation counting. The format is cell-based.

The target in data set [6] is T1, Prostaglandin E2 receptor EP4 subtype. The data set is described as follows: Displacement of [3H]PGE2 from human prostanoid EP4 receptor expressed in HEK293-EBNA cells after 60 mins by scintillation counting in presence of 10% human serum. The format is cell-based.
Data set [7] can be described thus: Plasma clearance in Sprague-Dawley rat at 5 mg/kg, iv and 20 mg/kg, po. The data set is classed as ADME, organism-based. The gist of the method: (§1)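 Sprague-Dawley rats dosed iv at 5 mg/kg and po at 20 mg/kg. The iv group was n = 2 males given the free acid in 60% PEG 200 at 1 mL/kg. PK parameters were derived from plasma levels.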
Data set [8] in a line: Elimination half life in Sprague-Dawley rat at 5 mg/kg, iv and 20 mg/kg, po. The data set is classed as ADME, organism-based. To be noted: in vivo, read-out: beta t1/2 (converted). In outline: as §1
A further data set has as its system Rattus norvegicus. The data set is described as follows: Antiinflammatory activity in rat assessed as inhibition of complete Freund's adjuvant-induced primary paw swelling administered daily once 9 days after adjuvant challenge measured on day 18. The data set is classed as functional. In outline: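 Rat adjuvant-induced arthritis model with daily dosing in mg/kg/day. Dose groups were 0, 0.001, 0.01, 0.1 and 1 mg/kg, plus a non-AIA control group. Primary and secondary paw swelling were scored as % inhibition relative to vehicle-treated arthritic rats, and ED50 was estimated from the dose–response.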

T1 sequence (P35408 whole entry): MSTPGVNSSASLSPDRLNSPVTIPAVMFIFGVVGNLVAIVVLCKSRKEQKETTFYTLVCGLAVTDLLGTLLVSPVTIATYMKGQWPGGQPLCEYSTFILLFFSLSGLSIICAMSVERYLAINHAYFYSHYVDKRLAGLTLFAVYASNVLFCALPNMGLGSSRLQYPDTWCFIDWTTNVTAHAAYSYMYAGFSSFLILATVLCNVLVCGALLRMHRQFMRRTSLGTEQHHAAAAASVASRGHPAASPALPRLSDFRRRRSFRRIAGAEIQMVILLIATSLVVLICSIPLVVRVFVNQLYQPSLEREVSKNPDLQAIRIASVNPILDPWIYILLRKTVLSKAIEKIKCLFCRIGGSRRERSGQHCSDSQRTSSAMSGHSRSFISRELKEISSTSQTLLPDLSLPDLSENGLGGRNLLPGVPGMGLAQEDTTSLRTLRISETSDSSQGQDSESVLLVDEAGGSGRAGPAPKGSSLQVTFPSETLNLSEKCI

`O=C(O)c1ccc(C2(NC(=O)c3cccc4ccn(Cc5ccc(C(F)(F)F)cc5)c34)CC2)cc1`: in the data set on Hepatocyte, the Activity is 61 pmolequiv/mg. In data set [1], this compound showed a Vd of 0.8 L/kg. For the same compound, in the data set with Canis familiaris, the AUC (usually concentration integrated over time) was 15 µM·h. Besides, the pIC50 (as a rule, the IC50 on a negative log10 scale, so that one unit is a factor of ten) in data set [2] is 8.89; in [4] it was 8.74. Further, the pKi (commonly the negative decadic logarithm of the Ki, by convention in mol/L) in data set [3] was 5.13; in [5] it was 5.78; in [6], 9.47. For the same compound, the clearance in [7] was found to be 3.7 mL/min/kg. For the same compound, the half-life in data set [8] was 4.6 h. Also, the ED100 with Rattus norvegicus turned out to be 0.025 mg/kg/day.
